Here are results for 13 compounds from ChEMBL document CHEMBL3232898, “Heterocyclic aminoparthenolide derivatives modulate G(2)-M cell cycle progression during Xenopus oocyte maturation” (Bioorg Med Chem Lett, 2014).

Broadly, the EC50 is the concentration at which the effect is half-maximal.

Activity calls are given as the source filed them. The calls are words filed in the database; no cut-off is given here. A value given as a limit tells only on which side of the number the result lay.

Assay [1] relates to Oocyte. As to the kind of experiment: Modulation of G2-M cell cycle progression in Xenopus oocytes assessed as effect on phenotype upon progression to GVBD during oocyte maturation in presence of progesterone. The class given is functional, cell-based. The method, boiled down: (§1)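 Isolated Xenopus oocytes (20 per well) were incubated overnight with compound added from DMSO stock (100 µM starting concentration, 1% DMSO final). Next morning GVBD was scored by the appearance of a white spot on the animal pole. Oocytes without spots then received 2 µg/ml progesterone. Time to GVBD was expressed relative to the GVBD50 of DMSO controls, where 1.0 means no change, 2.0 means no maturation and 0.0 means spontaneous GVBD.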

For assay [2], the system named is Oocyte. As to the kind of experiment: Modulation of G2-M cell cycle progression in Xenopus oocytes assessed as delay time to germinal vesicle breakdown at 100 uM measured after overnight incubation in presence of progesterone. The class given is functional, cell-based. An outline of the steps: as §1
Assay [3] has as its system Oocyte. The experiment in a line: Modulation of G2-M cell cycle progression in Xenopus oocytes assessed as induction of spontaneous maturation by measuring germinal vesicle breakdown at 100 uM after overnight incubation in absence of progesterone. The class given is functional, cell-based. The method, boiled down: as §1
In assay [4] the test system is Oocyte. The experiment in a line: Modulation of G2-M cell cycle progression in Xenopus oocytes assessed as induction of oocyte progression to germinal vesicle breakdown by measuring appearance of white spot on animal pole after overnight incubation in absence of progesterone. The class given is functional, cell-based. An outline of the steps: as §1
Assay [5] deals with Xenopus. The experiment in a line: Activation of progesterone-independent MAPK in Xenopus oocytes assessed as enzyme phosphorylation at 100 uM measured prior to GVBD completion. The class given is cell-based. The method, boiled down:
(§2)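 Oocytes treated with compound or DMSO were lysed in NP40 buffer with sodium vanadate and protease inhibitors, clarified, run on 10% gels and blotted to nitrocellulose. Blots were blocked in 1% BSA/TBST and probed at 1:1000 with phospho-Cdc2 Tyr15 (inhibitory) and phospho-MAP kinase Thr202/Tyr204 (activating) antibodies, then HRP secondary with ECL detection.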

For assay [6], the system named is Xenopus. The experiment in a line: Activation of CDK1/Cyclin B (MPF) in Xenopus oocytes assessed as retention of inhibitory phosphorylation of CDK1 at 100 uM measured prior to GVBD completion. The class given is cell-based. The method, boiled down:
as §2

For assay [7], the system named is Xenopus. As to the kind of experiment: Activation of progesterone-independent MAPK in Xenopus oocytes assessed as enzyme phosphorylation at 100 uM measured after GVBD completion. The class given is cell-based. The method, boiled down: as §2
The subject of assay [8] is Xenopus. The experiment in a line: Activation of progesterone-independent MAPK in Xenopus oocytes assessed as de-phosphorylation of MPF at 100 uM measured after GVBD completion. The class given is cell-based. The method, boiled down:
as §2

Assay [9] concerns Oocyte. The experiment in a line: Modulation of G2-M cell cycle progression in Xenopus oocytes assessed as inhibition of progesterone-stimulated maturation by measuring germinal vesicle breakdown at 100 uM measured after overnight incubation. The assay is classed as functional, cell-based. An outline of the steps:
as §1

In assay [10] the test system is Oocyte. The experiment in a line: Modulation of G2-M cell cycle progression in Xenopus oocytes assessed as acceleration of progesterone-stimulated oocyte progression to germinal vesicle breakdown at 5 to 50 uM measured after overnight incubation relative to DMSO-treated control. The class given is functional. The method, boiled down:
as §1

The test system of assay [11] is Oocyte. As to the kind of experiment: Modulation of G2-M cell cycle progression in Xenopus oocytes assessed as acceleration of progesterone-stimulated maturation by measuring germinal vesicle breakdown after overnight incubation. The assay is classed as functional, cell-based. The following applies: Xenopus laevis. An outline of the steps: as §1

In the case of `C/C1=C\CC[C@@]2(C)O[C@@H]2[C@H]2OC(=O)[C@@H](CN(C)C)[C@@H]2CC1`, in the assay with Oocyte [1], the result was inactive.
On to `C/C1=C\CC[C@@]2(C)O[C@@H]2[C@H]2OC(=O)[C@@H](CNCCN3CCOCC3)[C@@H]2CC1`, for which the result in the assay with Oocyte [2] was Active.
As to `C/C1=C\CC[C@@]2(C)O[C@@H]2[C@H]2OC(=O)[C@@H](Cn3ccnc3C)[C@@H]2CC1`, the result in the assay with Oocyte [1] was inactive.
`C/C1=C\CC[C@@]2(C)O[C@@H]2[C@H]2OC(=O)[C@@H](Cn3cnc(C(F)(F)F)c3)[C@@H]2CC1`: in the assay on Oocyte [1], the outcome was inactive.
`C=C1C(=O)O[C@@H]2C3O[C@]3(C)CC/C=C(\C)CC[C@@H]12` (stereo not given in full): the outcome with Oocyte [1] was inactive.
Take `C/C1=C\CC[C@@]2(C)O[C@@H]2[C@H]2OC(=O)[C@@H](CNc3nc4ccccc4[nH]3)[C@@H]2CC1`: the outcome with Oocyte [3], in the assay on Xenopus [5], with Xenopus [7] and in the assay on Xenopus [8] was Active. Besides, in the assay on Oocyte [4], the Activity result is “Dose-dependent effect”. Besides, the result with Xenopus [6] was inactive.
Regarding `C/C1=C\CC[C@@]2(C)O[C@@H]2[C@H]2OC(=O)[C@@H](CNCC3CCNCC3)[C@@H]2CC1`, in the assay on Oocyte [1], the outcome was inactive.
Take `C/C1=C\CC[C@@]2(C)O[C@@H]2[C@H]2OC(=O)[C@@H](Cn3cnc(CO)c3)[C@@H]2CC1`: in the assay with Oocyte [1], the outcome was inactive.
Consider `C/C1=C\CC[C@@]2(C)O[C@@H]2[C@H]2OC(=O)[C@@H](Cn3ccnc3)[C@@H]2CC1`, for which the outcome with Oocyte [1] was inactive.
For the compound `C/C1=C\CC[C@@]2(C)O[C@@H]2[C@H]2OC(=O)[C@@H](CNCCCn3ccnc3)[C@@H]2CC1`, in the assay on Oocyte [9], the inhibition entry is “Active”. Moreover, in the assay on Oocyte [10], the “fold change (FC)” value amounted to 2. The EC50 in the assay with Oocyte [11] was below 5 µM.
As for `C/C1=C\CC[C@@]2(C)O[C@@H]2[C@H]2OC(=O)[C@@H](CNCc3nc4ccccc4[nH]3)[C@@H]2CC1`, the result in the assay with Oocyte [1] was inactive.
For `C/C1=C\CC[C@@]2(C)O[C@@H]2[C@H]2OC(=O)[C@@H](Cn3cnc([N+](=O)[O-])c3)[C@@H]2CC1`, in the assay on Oocyte [1], the result was inactive.
`CSc1nc(NC[C@@H]2C(=O)O[C@H]3[C@H]2CC/C(C)=C/CC[C@@]2(C)O[C@H]32)n[nH]1`: the outcome in the assay on Oocyte [1] was inactive.
